Bioassay records as filed in PubChem BioAssay.
PMI act = increases human mannose-6-phosphate isomerase activity | P34949 | purified human PMI, coupled resazurin fluorescence, 20 min; active compounds read high; 1 = vehicle control, 0 substrate-free wells | 190,000 tested, 0.005% active | activation factor at 20 µM;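 active means activation factor of 2 or more at 20 µM, relative to plate controls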
Cl transport mod = modulates chloride dependent transport by human KCC2. AID 1456. KCC2 cells, thallium flux FluoZin-2 fluorescence. B-score of Tl+ flux slope (higher = more flux/activation; lower = inhibition) at 10 µM. Q9H2X9. 190,000 tested, 2.2% active;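 active means thallium flux slope and its plate-corrected score both differing from the plate sample mean at a set confidence after two filtering rounds, in either direction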;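 further: slope of fluorescence scaled to starting intensity during 10 to 20 s after thallium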
Target sequence (Q9H2X9 whole entry, looked up): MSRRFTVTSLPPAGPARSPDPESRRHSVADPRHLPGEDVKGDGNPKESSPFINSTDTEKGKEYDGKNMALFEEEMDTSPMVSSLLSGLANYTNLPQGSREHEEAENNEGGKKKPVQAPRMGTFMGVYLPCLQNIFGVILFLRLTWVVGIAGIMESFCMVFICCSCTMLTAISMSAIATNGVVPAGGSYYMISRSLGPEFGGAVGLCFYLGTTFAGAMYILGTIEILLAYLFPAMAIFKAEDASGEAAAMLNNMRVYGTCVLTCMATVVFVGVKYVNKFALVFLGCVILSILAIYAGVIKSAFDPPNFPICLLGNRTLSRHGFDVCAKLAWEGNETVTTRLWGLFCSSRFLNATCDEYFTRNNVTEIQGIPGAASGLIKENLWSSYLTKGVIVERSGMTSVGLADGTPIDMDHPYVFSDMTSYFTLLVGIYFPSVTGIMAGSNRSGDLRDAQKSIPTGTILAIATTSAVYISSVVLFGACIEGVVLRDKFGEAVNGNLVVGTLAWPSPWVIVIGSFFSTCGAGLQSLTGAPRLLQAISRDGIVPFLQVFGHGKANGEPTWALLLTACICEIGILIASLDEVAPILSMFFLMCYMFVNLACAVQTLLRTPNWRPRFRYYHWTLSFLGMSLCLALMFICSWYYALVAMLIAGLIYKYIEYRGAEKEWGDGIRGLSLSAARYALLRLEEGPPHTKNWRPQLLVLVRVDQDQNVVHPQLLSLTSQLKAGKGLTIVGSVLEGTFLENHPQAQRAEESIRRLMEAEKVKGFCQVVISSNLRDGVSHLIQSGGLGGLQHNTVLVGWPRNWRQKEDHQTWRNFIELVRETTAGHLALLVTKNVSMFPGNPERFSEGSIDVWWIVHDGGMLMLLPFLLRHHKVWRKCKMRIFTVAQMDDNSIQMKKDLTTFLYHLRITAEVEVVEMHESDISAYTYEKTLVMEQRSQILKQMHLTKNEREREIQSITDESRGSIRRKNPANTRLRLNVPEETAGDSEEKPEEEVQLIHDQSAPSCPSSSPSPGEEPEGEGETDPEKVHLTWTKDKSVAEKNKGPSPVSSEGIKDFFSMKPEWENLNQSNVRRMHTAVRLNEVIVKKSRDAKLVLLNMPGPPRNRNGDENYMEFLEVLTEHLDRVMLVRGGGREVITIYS
PMI act hi M6P = PMI (human) activation, high substrate; AID 1216; coupled PMI enzyme assay, resazurin fluorescence, 20 min; active compounds read high; 1 = untreated enzyme, 0 = substrate-free blank; P34949; 190,000 tested, 0.34% active; activation factor at 20 µM;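 active means activation factor of 2 or more at 20 µM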
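Material: human phosphomannose isomerase with PGI, G6PDH, diaphorase coupling enzymes; amount: PMI at 15 ng/mL final; also added: Mannose-6-phosphate 1.0 mM (near-saturating) plus 0.22 mM NADP+; incubation: enzyme reaction with compound 20 min at room temperature; signal: resorufin fluorescence (Ex 544/Em 590 nm) from resazurin via diaphorase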
ABCB1 block = human ABCB1 inhibition, ABCG2 as counter-screen | inhibition, % at 6.6 µM | 190,000 tested, 0.067% active | P08183 | CCRF-Adr cells, JC-1 efflux, flow cytometry; in the data active means inhibition above about 40%;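 further: higher value means more JC-1 retained so stronger ABCB1 efflux block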
ABCG2 inh = inhibitors of human ABCG2 transporter, ABCB1 counter-screen | IgMXP3 cells, JC-1 efflux, flow cytometry | inhibition, % at 6.6 µM | 190,000 tested, 0.1% active;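 active means inhibition above 80%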
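test system = two drug-resistant human cell lines, ABCG2 and ABCB1 | amount = 3 million cells/mL final, two lines in 1:1 ratio | reagent = JC-1 transporter substrate | doses = one concentration, 6.6 µM final | incubation = 10 min at 25 °C | signal = flow cytometric JC-1 green MFI at 530 nm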
ROMK mod = modulators of human ROMK potassium channel. 130,000 tested, 2% active. P48048. B-score at 10 µM. Tet-inducible ROMK, thallium flux fluorescence; actives lie on both sides;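 active means signal ratio slope over the read window, or its plate-corrected B-score, at least 3 SD from the plate mean, either direction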;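 further: B-score of the F/F0 ratio slope over 7 to 12 s after thallium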
ROMK hit retest = human ROMK channel modulation, retest confirmation | shares compounds with ROMK mod | ROMK thallium flux, fluorescence ratio; active compounds read low | 3,000 tested, 54% active | normalized thallium flux (F/F0 slope) at 10 µM;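 active means Flux at 10 µM at least 3 SD below or above vehicle control mean in one or both replicates; inconclusive means no clear call, values can overlap the other calls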
Large screens that a line does not name were inactive (follow-up assays come after a bar, where shown). Rows were chosen to be rich in hits. Some 3.3% of all compounds tested hit in one or more screens of this group.

CCOC(=O)COc1ccc(C(=O)Nc2cccc(Cl)c2C)cc1	none
O=C(Cn1nnc2c(cnn2-c2ccccc2)c1=O)NCc1cccs1	none (no result: Cl transport mod, ROMK mod)
CCOC(=O)c1ccc(NC(=O)c2c(NC(=O)CCC(=O)O)sc3c2CCCCC3)cc1	none (no result: ROMK mod)
COCCNCC1C(Oc2ccc(Cl)cc2)C(=O)N1c1ccccc1C (configuration not stated)	none
CN(C)c1ccc(/C=c2\sc3n(c2=O)CCCN=3)cc1	ROMK mod -4.4 | ROMK hit retest 0.054
Cc1nn(C)c(Oc2ccc(Cl)cc2)c1C(=O)Nc1ccc(F)cc1F	none (no result: Cl transport mod, ROMK mod)
O=C(Nc1ccccc1Oc1ccccc1)c1ccccc1F	none
Cc1ccc(-n2c(-c3ccc(Br)cc3)c[n+]3c2CCc2ccc4cccnc4c2-3)cc1	none (no result: ROMK mod) | ROMK hit retest 0.034
CC1=NN(c2ccccc2)C(=O)/C1=C\C=C1\N(C)c2ccccc2C1(C)C	none (no result: ROMK mod) | ROMK hit retest 0.063
CC(C)Cn1c(Cc2ccccc2)n[nH]c1=S	none (no result: ROMK mod)
COC(=O)c1cc(Br)c(=O)n(Cc2cccnc2)c1	none
COc1ccc(C/C(O)=C(\C#N)c2nc3ccccc3s2)cc1	ROMK mod -3.1 | ROMK hit retest 0.06
CC1(C)CC(N=C2C([N+](=O)[O-])=CC=C3C2=NC2(CCCCC2)N3O)CC(C)(C)N1	none (no result: PMI act, PMI act hi M6P, ABCB1 block, ABCG2 inh, ROMK mod) | ROMK hit retest inactive
O=C(COc1ccc([N+](=O)[O-])cc1)Nc1nnc(-c2cccnc2)s1	none (no result: PMI act, PMI act hi M6P, ABCB1 block, ABCG2 inh, ROMK mod)
O=C(Nc1nc(-c2cccs2)cs1)c1ccco1	none
NNC(=O)C(=O)Nc1ccc(Cl)c(Cl)c1	ROMK mod -12 (no result: PMI act, PMI act hi M6P, ABCB1 block, ABCG2 inh) | ROMK hit retest inactive
CC(C)c1ccc(NC(=O)C(c2ccccc2)N2CC(=O)Nc3ccccc32)cc1 (configuration not stated)	ROMK mod 1.9 | ROMK hit retest inactive
Cc1cccc(C)c1OCC(O)CNS(=O)(=O)c1ccccc1C(=O)N1CCCCC1 (configuration not stated)	none (no result: Cl transport mod) | ROMK hit retest inactive
CC(C)C(=O)Nc1ccc(NC(=S)NC(=O)c2ccc([N+](=O)[O-])cc2)cc1	none
CN(C(=O)CO/N=C/c1ccc(OC(F)F)cc1)C1CCS(=O)(=O)C1 (configuration not stated)	ROMK mod -10 | ROMK hit retest inactive
COc1ccc(NC(=O)CCCN2C(=O)CCC2=O)cc1Cl	none
COc1ccc(Oc2cc(C(F)(F)F)nc(N(C)C)n2)cc1	none
COc1ccccc1C1CCN(c2cc(O)ccc2[N+](=O)[O-])CC1	none (no result: PMI act, Cl transport mod, PMI act hi M6P, ABCB1 block, ABCG2 inh, ROMK mod) | ROMK hit retest inactive
O=C(NCCC1=CCCCC1)C(=O)NCc1ccccc1	ROMK mod 1.2 | ROMK hit retest inactive
CCN(c1ccccc1)S(=O)(=O)c1ccc(OC)c(NC(=O)CNCCc2ccccc2)c1	ROMK mod -6.6 | ROMK hit retest 0.05
O=C(COC(=O)c1ccco1)Nc1nc2ccccc2s1	none (no result: Cl transport mod)
CNC(=O)/C(C#N)=C/c1c(N(Cc2ccccc2)Cc2ccccc2)nc2c(C)cccn2c1=O	none (no result: ROMK mod) | ROMK hit retest 0.059
O=C1CC(C2CCCO2)C(=O)N1c1ccccc1 (configuration not stated)	none
CCn1c(/C=C/c2c(C)[nH]c3ccccc23)nc2ccccc2c1=O	none (no result: ROMK mod) | ROMK hit retest 0.047
CC(/C=N/NC(=O)c1n[nH]c2c1CCC2)=C\c1ccccc1	ROMK mod 5.5 | ROMK hit retest inactive
COc1cc(S(=O)(=O)N(Cc2cccnc2)Cc2cccc(OC)c2OC)ccc1-n1cnnn1	none (no result: PMI act, PMI act hi M6P, ABCB1 block, ABCG2 inh)
O=C(Cc1c2ccccc2nc2ccccc12)c1ccccc1	none
CC1CCN(CCCCOc2ccc(Br)cc2)CC1	none | ROMK hit retest inconclusive
CCC(C)N(C(=O)Cn1nnc2ccccc21)C(C(=O)Nc1ccc(F)cc1)c1cccc(OC)c1 (configuration not stated)	none (no result: ROMK mod)
COc1ccc(C2OC(=O)CC2C(=O)NCc2ccccc2Cl)cc1OC (configuration not stated)	ROMK mod -10 | ROMK hit retest inactive
